# Rows were chosen to be rich in hits. Some 1.5% of all compounds tested hit in one or more screens of this group.
# EBI2 block: EBI2 receptor antagonists, beta-arrestin recruitment, primary screen, cell-based, luminescence, 7a,25-OHC stimulation, uHTS; G-protein coupled receptor 183 (Homo sapiens), P32249; 7a,25-OHC stimulated; inhibition, % at 5 µM; 360,000 tested, 0.81% active; AID 651636, 2012; in the data active = inhibition above about 38%;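 note: enzyme fragment complementation signal reports receptor beta-arrestin coupling in cells; 0% = agonist plus DMSO wells and 100% = wells without agonist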
# CXCR6 block: CXCR6 receptor inhibitors, primary screen, cell-based, beta-arrestin, luminescence, CHO-K1 PathHunter, 1536-well; C-X-C chemokine receptor type 6 (Homo sapiens), O00574; inhibition, % at 20 µM; 360,000 tested, 0.36% active; in the data active = inhibition above about 34%, passing the limit was not always enough;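 note: antagonist mode with CXCL16 agonist at 10 nM final; 0% = 10 nM CXCL16 with DMSO and 100% = unstimulated wells without agonist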
# Target sequence (O00574 whole entry, looked up): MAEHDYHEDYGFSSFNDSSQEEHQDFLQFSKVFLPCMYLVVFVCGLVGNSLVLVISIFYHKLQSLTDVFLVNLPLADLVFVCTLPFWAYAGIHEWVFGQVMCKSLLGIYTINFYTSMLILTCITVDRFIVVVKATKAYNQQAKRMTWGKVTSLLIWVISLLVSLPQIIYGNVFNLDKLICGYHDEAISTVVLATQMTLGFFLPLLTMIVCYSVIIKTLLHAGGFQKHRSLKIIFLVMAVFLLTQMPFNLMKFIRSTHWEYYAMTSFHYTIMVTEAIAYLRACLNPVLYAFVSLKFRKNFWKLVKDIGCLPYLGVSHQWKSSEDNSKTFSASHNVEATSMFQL
# CCR6 antagonist: CCR6 receptor antagonists, primary screen, cell-based, CHO-K1, luminescence, beta-arrestin, uHTS. CHO-K1 CCR6 PathHunter beta-arrestin, CCL20-stimulated. C-C chemokine receptor type 6 (Homo sapiens), P51684. 340,000 tested, 0.49% active. inhibition, % at 20 µM;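 active = compounds whose inhibition of the agonist-driven luminescence signal at 20 µM reaches about 50%, limit read from the data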;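 note: cells stimulated with CCL20 at 14 nM final; plate controls were DMSO with CCL20 for no effect and DMSO without agonist for full effect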
# APJ ag: agonists of human apelin receptor APJ, primary screen, CHO-K1 cells, PathHunter beta-arrestin, luminescence; 0% DMSO wells, 100% apelin; activation, % at 20 µM; 330,000 tested, 0.11% active; AID 2520, 2010;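 active = activation more than six SD over the plate average, tested at 20 µM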;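 note: 0% = DMSO alone and 100% = apelin-13 at 10 nM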
#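 Test system: CHO-K1 APJ beta-arrestin complementation cell line | Compound: Single test compound dose, 20 µM final, 1% DMSO | Incubation: Compound 90 min 25 °C, reagent 1 h | Measured by: beta-gal luminescence | Read-out basis: APJ–arrestin association signal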
# APJ antagonist: antagonists of human apelin receptor APJ, primary screen, CHO-K1 cells, beta-arrestin complementation, luminescence; P35414; inhibition, % at 20 µM; 330,000 tested, 0.32% active;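 active = inhibition above about 40% at 20 µM, limit read from the data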;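 note: cells challenged with 10 nM apelin-13 agonist together with compound; plate controls were apelin-13 plus DMSO wells for no effect and DMSO wells lacking apelin-13 for full effect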
# EBI2 antag conf: EBI2 antagonist hit retest, beta-arrestin, confirmation, cell-based, single concentration, luminescence, 7a,25-OHC stimulation. shares compounds with EBI2 block. 7a,25-OHC antagonism. inhibition, % at 5 µM. 2,400 tested, 29% active. AID 651997, 2013;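 active = inhibition of at least 50%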
# EBI2 ag: EBI2 agonist activity of antagonist hits, confirmation, counter-screen for EBI2 antagonist project, cell-based, single concentration, agonist mode, luminescence; AID 652000, 2013; shares compounds with EBI2 block; 2,400 tested, under 10 active; activation, % at 5 µM; EBI2-expressing cells, 60 min; 0% vehicle, 100% 7α,25-dihydroxycholesterol control;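 active = activation of at least 50%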
# bGal cs: E. coli beta-galactosidase enzyme inhibition, confirmation, counter-screen for EBI2 antagonist project, biochemical, luminescence, single concentration; shares compounds with EBI2 block; inhibition, % at 5 µM; 2,400 tested, 1% active; AID 652176, 2013; purified beta-galactosidase, luminescent Galacton Star, 15 min;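 active = replicate-average signal at least 3 plate SD below neutral wells, shown as high inhibition, flagging enzyme-inhibiting false positives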;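 note: 0% = DMSO wells with enzyme and 100% = wells lacking enzyme; higher means stronger loss of beta-gal luminescence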
# An asterisk follows results filed as active; nt = no result given.
SMILES,EBI2 block,CXCR6 block,CCR6 antagonist,APJ ag,APJ antagonist,EBI2 antag conf,EBI2 ag,bGal cs
O=C1NCN(c2ccccc2)C12CCN(C(CCc1ccccc1)c1nnnn1C1CCCC1)CC2 (stereo not drawn),-20,3,nt,nt,nt,nt,nt,nt
C[C@@H]1CN([C@H](C)CO)C(=O)CCCn2nncc2CO[C@@H]1CN(C)C(=O)Oc1ccc2ccccc2c1,-4,0,nt,nt,nt,nt,nt,nt
Oc1ccc2c3c1OC1c4[nH]c5ccccc5c4C[C@@]4(O)C(C2)N(CC2CC2)CC[C@]314 (stereo partly drawn),0,8,9,-2,13,nt,nt,nt
CCN(CC)c1ccc(/C=C/[N+](=O)[O-])cc1,0,40*,44,2,35,nt,nt,nt
COc1cccc(CN2CCN(C(=O)COc3ccc4ccccc4c3)CC2)c1,95*,-7,21,2,-25,74*,-1,-9
CCCCCN1C(=O)c2ccccc2[C@@]2(C(=O)OCC)Cc3cc(OC)ccc3[C@@H]12,9,6,nt,nt,nt,nt,nt,nt
O=c1[nH]c2ccccc2n1C1CCN(C(CCc2ccccc2)c2nnnn2-c2ccc3c(c2)OCCO3)CC1 (stereo not drawn),10,3,nt,nt,nt,nt,nt,nt
CC1CCC(N2CCN(C(=O)COc3ccccc3)CC2)CC1 (stereo not drawn),32,9,0,1,-20,nt,nt,nt
c1ccc2oc(-c3ccc4c(c3)CNCc3cnnn3-4)cc2c1,-14,0,nt,nt,nt,nt,nt,nt
COc1ccc(-n2nnnc2C(c2ccccc2OC(F)(F)F)N2CCC3(CC2)C(=O)NCN3c2ccccc2)cc1 (stereo not drawn),7,2,nt,nt,nt,nt,nt,nt
CCOC(=O)[C@]12Cc3cc(C)ccc3[C@H]1N(C(C)C)C(=O)c1ccccc12,-20,6,nt,nt,nt,nt,nt,nt
O=C(COc1ccc2ccccc2c1)N1CCN(CC2CC3C=CC2C3)CC1 (stereo not drawn),85*,-7,3,-3,0,63*,-1,-4
O=C(COc1ccc(Cl)cc1)N1CCN(Cc2ccccc2)CC1,91*,-6,5,2,15,66*,-1,-5
CC1OC(OC2C=C3CCC4C(CCC5(C)C(c6ccc(=O)oc6)CCC45O)C3(C)CC2)C(O)C(OC2OC(CO)C(O)C(O)C2O)C1O (stereo not drawn),-15,0,-4,nt,nt,nt,nt,nt
COC(=O)C1=C(c2ccc(F)cc2OCc2ccccc2)C[C@@H]2CC[C@H]1N2C(=O)NCCOc1ccc(OC)cc1,48*,14,20,-4,5,40,0,0
O=C(COc1ccccc1)N1CCN(C/C=C/c2ccccc2)CC1,72*,-1,-7,-3,4,60*,0,-16
O=C(NCC1=C(c2cccc3ccccc23)C[C@@H]2CC[C@H]1N2Cc1ccco1)c1cccs1,14,13,nt,nt,nt,nt,nt,nt
O=C1NC(=S)NC(=O)C1c1ccccc1,1,1,0,nt,nt,nt,nt,nt

# Compound activity (PubChem BioAssay)
